This sample holds only a part of the variants without activity.
B1: tRNA (parent)
chain: GUUCCGUUGGCGUAAUGGUAACGCGUCUCCCUCCUAAGGAGAAGACUGCGGGUUCGAGUCCCGUACGGAACG

Variants of: B1
Test: yeast fitness relative to wild type (ratio to wild type); higher = fitter; tRNA-Arg(CCU), competitive growth, 37 C, YPD
Summary of the method: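 A pool of Saccharomyces cerevisiae strains, each with a tRNA-Arg(CCU) gene variant at the native genomic locus, was competed in YPD at 37°C for 24 hours across six parallel replicates. The variants had been chemically synthesised at a 3% per-site mutation rate over 69 sites, and gene amplicons before and after competition were read by 100-nucleotide paired-end sequencing. Darwinian fitness relative to wild type rested on changes in genotype frequencies. Genotypes required ≥ 100 starting reads, and estimates < 0.5 were set to 0.5.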

| Variant | yeast fitness |
| --- | --- |
| U19C U32C | 0.926 |
| U19G A20U C30U G48A A70U | ≤ 0.5 |
| U19A U35A A36U C55G G56C | ≤ 0.5 |
| U19C A21U C22A C49U | 0.536 |
| U19C C34A G50C G56A | 0.55 |
| U19C A20C | 0.805 |
| U19G U28G A36U C46U C61U | ≤ 0.5 |
| U19C A20C A65U | 0.55 |
| U19C C22G A65U | 0.547 |
| U19G C29A A45U | ≤ 0.5 |
| U19C C31A G41C | 0.577 |
| U19G A37G C66U | 0.639 |
| A20C A21G A57C | 0.531 |
| U19C U54C | 0.879 |
| U19C U54A | 0.559 |
| U19A U28A C60G | ≤ 0.5 |
| U19G C22U C49U C62A | ≤ 0.5 |
| U19A C27U A57G | 0.725 |
| U19C C55U C61A | ≤ 0.5 |
| A20C A36G | 0.908 |
| U19G G44A C46G | 0.946 |
| U19C G58A | 0.961 |
| U19C C55A | 0.601 |
| A20C A40C G48C | 0.719 |

| Variant | yeast fitness |
| --- | --- |
| A20C A45C C46U | 0.587 |
| A20C A21U C31U C60U A65U | ≤ 0.5 |
| U19C G50A C55A A65U | ≤ 0.5 |
| U19A C30U G38C U53G | ≤ 0.5 |
| U19A C30G A43C U47C U54C | ≤ 0.5 |
| U19C C27A A43G | 0.606 |
| U19G C22G C34U C61G | ≤ 0.5 |
| A20C C22A C27G G51C | ≤ 0.5 |
| U19C G48C | 0.922 |
| U19C C46A A57C A70C | ≤ 0.5 |
| U19C A21G C22U | 0.552 |
| U19G A57G | 0.611 |
| U19C C29U A43G | 0.677 |
| U19C C24U U64A | 0.73 |
| U19A C31G A65U | 0.582 |
| U19C A20C C33U U35A C49A A69U | ≤ 0.5 |
| U19G C29U | 0.795 |
| U19C C29G U32G C61U C66A | ≤ 0.5 |
| U19A C29G G48A C61A | 0.683 |
| U19C G38A | 1.01 |
| U19A U53A | 0.553 |
| U19A C24U | 1.03 |
| U19C A21G U26G | 1.01 |
| U19C C24G A37U U47A A65G C66U | ≤ 0.5 |

| Variant | yeast fitness |
| --- | --- |
| U19C C46A C60G G67C | ≤ 0.5 |
| U19C C30U G51C | 0.693 |
| U19C U32A G67A | 0.65 |
| U19G A40C | 0.732 |
| U19A C27A C31A G52A G58C A70G | ≤ 0.5 |
| U19A G41C A70U | ≤ 0.5 |
| A20C A21G | 0.953 |
| U19A G25C C33A A37G G44A | ≤ 0.5 |
| U19C A21U A40U | 0.641 |
| U19C A65U | 1.07 |
| U19G A43C | 0.971 |
| U19G A43U | 1.04 |
| U19G C61U | 0.77 |
| U19C C46U A69U | 0.804 |
| A20C A40G C62G | 0.864 |
| U19C A20C A21U | ≤ 0.5 |
| A20C A21U C27G A42U A69C | ≤ 0.5 |
| U19C A37G C49U | 0.566 |
| A20C A42C G48A | 0.591 |
| U19G A43C G63U U64A | ≤ 0.5 |
| U19C G39C G41C | 0.51 |
| U19A C27A A45C | 0.557 |
| U19G A65G | 1.03 |
| U19C A45C C61A | ≤ 0.5 |

| Variant | yeast fitness |
| --- | --- |
| U19G C49A C62G C66U A70G | ≤ 0.5 |
| U19C C30U C55G G58C | 0.533 |
| U19G A21U C29G | 0.62 |
| U19C G25C G51C C60U G67A | 0.545 |
| U19A U26A | 0.907 |
| U19A U26C | 0.834 |
| U19C C30G | 0.645 |
| U19G C55G C66U | 0.536 |
| U19A C27A C31A A57C | 0.799 |
| A20C A65C | 0.957 |
| U19C U32A A37C C55G | ≤ 0.5 |
| U19C A20C C33U A69C | ≤ 0.5 |
| U19A C34G A43C C49U | ≤ 0.5 |
| U19A C27U A45U C62A | ≤ 0.5 |
| U19G C60U C61G G67A | ≤ 0.5 |
| U19G U32G | 0.62 |
| A20C A42U A65U | 0.553 |
| A20C A70U | 1.12 |
| U19C C29A A37G | ≤ 0.5 |
| A20C A21G A45C | 0.687 |
| U19C A45C G48C | 0.57 |
| U19C G38C G44C C46A A70G | 0.574 |
| U19C C49A A57C | 0.599 |
| U19C C62A | 0.713 |

| Variant | yeast fitness |
| --- | --- |
| U19C C62G | 0.832 |
| U19G C29A A69U | ≤ 0.5 |
| U19C C49A C55U | ≤ 0.5 |
| U19G G48C | 0.948 |
| U19C A20C C31G G67A | ≤ 0.5 |
| U19C C27A U54G | ≤ 0.5 |
| U19G C34U | 0.687 |
| U19C U32C C33G C34U U54A C66U | ≤ 0.5 |
| U19C U26C G41C A43U A57G | ≤ 0.5 |
| U19C A36C G41C | ≤ 0.5 |
| U19G G56A C60U | 0.69 |
| U19A U47A C61A | 0.549 |
| U19C A20G G58A | 0.709 |
| U19G A20U U26A G38C A45G C46G G50A G56C | ≤ 0.5 |
| A20C A21C A45G | ≤ 0.5 |
| U19C G48C C55U | ≤ 0.5 |
| U19C C31U C33G G41A C49G U54C | ≤ 0.5 |
| U19G U47A | 0.771 |
| U19A G67U | 0.974 |
| U19A G67C | 0.74 |
| U19C C30G U59C A69U | ≤ 0.5 |
| U19C A36C U47A G48C U54G A65C | ≤ 0.5 |
| U19C U26A U32A | 0.541 |
| U19C C30A U47C | 0.693 |

| Variant | yeast fitness |
| --- | --- |
| U19C A20C C24A | ≤ 0.5 |
| U19C A45U | 0.923 |
| U19A C27G A65U | ≤ 0.5 |
| U19C C22G | 0.978 |
| U19G U28C A42C | 0.669 |
| U19A G38C C60A | ≤ 0.5 |
| U19A C29G U54C G58A | ≤ 0.5 |
| U19C U26G A36C | ≤ 0.5 |
| U19C C34A | 0.76 |
| A20C A42C A69U | 0.576 |
| A20C C22G C60A | ≤ 0.5 |
| U19A U26C C30A A43C | ≤ 0.5 |
| U19C C27A C30U G56C | ≤ 0.5 |
| U19C U32G C33G | ≤ 0.5 |
| U19C C31U G56A G68C | ≤ 0.5 |
| U19A C60G A69U | ≤ 0.5 |
| U19C A20C C31G A65C | ≤ 0.5 |
| U19C U28C G68C | 0.67 |
| U19C A20U C61G C66U A69U | ≤ 0.5 |
| U19G C29U A70C | ≤ 0.5 |
| U19C A43G G44C A45C C66U | 0.589 |
| U19C C31A | 0.768 |
| U19C G48C G56A A69C | 0.642 |
| A20C C22A A36C A69U | ≤ 0.5 |

| Variant | yeast fitness |
| --- | --- |
| U19G A40G C55G A65C | ≤ 0.5 |
| U19C A20G G67A A69U | ≤ 0.5 |
| U19C C27A | 0.987 |
| A20C A37G A42G G68C | ≤ 0.5 |
| U19C C22U G25C C27G A40C | 0.587 |
| U19C G68C | 0.83 |
| U19C U28C C46U | 0.712 |
| A20C A21C G23C C30G A65U C66U | ≤ 0.5 |
| A20C C22G C33U A45U | ≤ 0.5 |
| U19G C46G A57C | ≤ 0.5 |
| U19C U26C G44A | 0.521 |
| U19G C34G A69C | 0.504 |
| U19A C24U G38A U54C | ≤ 0.5 |
| U19C C34U A43U G63A A70C | ≤ 0.5 |
| U19A G50A | 0.795 |
| U19C A20C G50C U64C | ≤ 0.5 |
| A20C A57U A65U | 0.571 |
| U19C A20C C33U U35A G58A | ≤ 0.5 |
| U19G C24A C34G | 0.75 |
| U19G C49U C62A | 0.598 |
| U19G U35C A43C G52C U54A | ≤ 0.5 |
| U19A G58A A69U | 1.2 |
| U19C C29G G44C | 0.505 |

From the RNAGym collection of RNA variant scans (doi:10.1126/science.aae0568)
